# RGS4 inh: human RGS4 inhibition; B-score at 10 µM; hit rate 0.45% among 310,000; AID 463165; HEK293 M3R/RGS4 inducible, Fluo-4 calcium flux; stronger effect = higher value; triggered by carbachol at its EC20;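 active means B-score, a plate-corrected calcium signal, over three deviations above library mean, with baseline fluorescence within five deviations of library mean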;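 further: RGS4 expression induced by doxycycline in cells with stable M3 receptor; B-score is computed from the integrated fluorescence ratio over baseline after carbachol; higher B-score means a larger calcium signal and so more RGS4 inhibition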
# Target sequence (P49798 whole entry, looked up): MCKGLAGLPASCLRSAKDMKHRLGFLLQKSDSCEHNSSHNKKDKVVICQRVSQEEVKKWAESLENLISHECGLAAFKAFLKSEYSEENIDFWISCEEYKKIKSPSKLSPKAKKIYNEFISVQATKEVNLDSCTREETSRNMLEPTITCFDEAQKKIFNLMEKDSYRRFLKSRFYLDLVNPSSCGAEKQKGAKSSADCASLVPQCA
# MrgX1 allo act: allosterically activates human MrgX1 receptor signaling | Q96LB2 | MrgX1-HEK293, Fluo-4 calcium flux, FDSS; stronger effect = higher value | B-score at 10 µM | hit rate 0.63% among 310,000 | AID 588675;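 active means plate-corrected calcium response at least 3 library SD above typical, normal starting fluorescence, not activating the receptor alone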;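 further: compound read alongside a low EC10 to EC30 dose of BAM8-22 agonist; peak minus trough fluorescence over baseline measured at the second addition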
# Target sequence (Q96LB2 whole entry, looked up): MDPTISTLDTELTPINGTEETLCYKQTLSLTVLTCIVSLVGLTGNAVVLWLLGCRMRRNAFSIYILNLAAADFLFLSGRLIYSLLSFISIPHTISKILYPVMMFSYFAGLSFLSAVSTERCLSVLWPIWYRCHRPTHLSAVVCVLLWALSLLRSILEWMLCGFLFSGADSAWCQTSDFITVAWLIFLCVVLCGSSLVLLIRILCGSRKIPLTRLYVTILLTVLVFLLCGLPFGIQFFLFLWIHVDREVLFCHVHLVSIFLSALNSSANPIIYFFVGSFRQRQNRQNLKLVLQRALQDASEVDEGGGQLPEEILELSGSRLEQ
# Kir21 inh: blocks the mouse Kir2.1 inward-rectifier potassium channel; AID 1672; P35561; hit rate 0.85% among 310,000; B-score at 10 µM; HEK293-Kir2.1, FluxOR thallium flux fluorescence; stronger effect = lower value;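 active means fluorescence ratio B-score at or below minus 3 SD of library scores, with starting-brightness B-score within 2 SD, cut at about -4.2 in these data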;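 further: channel flux triggered by added potassium and thallium sulfate stimulus; B-score of peak minus minimum fluorescence over baseline after thallium stimulus; more negative B-score means stronger Kir2.1 block with less thallium influx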
# MrgX1 agonist: human MrgX1 receptor agonism, primary screen; MrgX1-HEK293 cells, Fluo-4 calcium fluorescence, agonist mode; stronger effect = higher value; B-score at 10 µM; hit rate 0.44% among 310,000;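 active means calcium response B-score plate-corrected fluorescence ratio at least 3 library SD, with starting fluorescence B-score inside 5 SD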
#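 Material: MrgX1-expressing HEK293 cells; input: 15,000 cells per well; doses: test compound given as first of three sequential additions; schedule: overnight plating before 1 h dye loading; technique: Fluo-4 NW calcium-flux fluorescence, kinetic read; evaluation: baseline-normalised fluorescence change ratio, B-scored; control set: plate-wise positive and negative controls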
# MrgX1 antagonist: blocks BAM8-22 activation of human MrgX1 receptor. MRGX1-HEK293 calcium flux, Fluo-4, BAM8-22 antagonism; stronger effect = lower value. B-score at 10 µM. hit rate 1.3% among 310,000. AID 588676;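 active means calcium-response B-score plate-corrected more than 3 library SD below zero, starting fluorescence within 5 deviations, no agonist response on first addition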;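 further: peak minus trough fluorescence over baseline after final BAM8-22 challenge near maximal dose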
# RGS4 pot: RGS4 potentiation or activation; HEK293 M3R/inducible RGS4, carbachol calcium flux Fluo4; stronger effect = lower value; hit rate 0.92% among 310,000; B-score at 10 µM;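 active means B-score of the integrated calcium signal more than 4 SD below the library mean, with starting fluorescence not abnormally high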;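 further: negative B-score means reduced calcium response which marks RGS4 activation or potentiation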
#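 Material: Inducible-RGS4 HEK293 cells carrying M3 receptor; also added: carbachol at ECmax as muscarinic agonist stimulus; incubation: compound preincubation 20 min at room temperature before agonist; signal: Fluo4-AM (2 µM) calcium-flux fluorescence, kinetic read; measure: integrated calcium ratio converted to B score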
# RGS4 block valid: validation of RGS4 inhibitors. hit rate 65% among 1,700. shares compounds with RGS4 inh. AID 492999. HEK293 M3R/RGS4, carbachol calcium Fluo-4 fluorescence; carbachol added at its EC20; 0 = buffer wells, 100 = carbachol control. calcium response, % at 10 µM;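 active means duplicate-averaged calcium response above the buffer-only control mean plus 5 SD of those controls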;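 further: integrated fluorescence ratio F max minus min over baseline F0; higher response in RGS4-induced cells means RGS4 inhibition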
# M3R Ca ctr: counter-screen for RGS4 inhibitors: effect in non-induced cells | HEK293 M3R non-induced, carbachol calcium Fluo-4; submaximal (EC20) carbachol stimulus; buffer wells 0%, carbachol control wells 100% | shares compounds with RGS4 inh | activity (percent), % at 10 µM | AID 493000 | hit rate 20% among 1,900; call rule not given here;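 further: RGS4 induction absent so cells express M3R without RGS4; higher means more calcium signal and flags a non-specific hit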
# M3R basal Ca ctr: second counter-screen for RGS4 inhibitors: non-induced cells without carbachol; shares compounds with RGS4 inh; hit rate 22% among 1,900; HEK293 M3R/RGS4 non-induced, Fluo-4 calcium, no carbachol; normalised: buffer wells 0%, carbachol wells 100%; calcium response (agonist-mode artifact), % at 10 µM;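 active means duplicate-averaged calcium rise in uninduced cells above buffer wells' mean plus 5 SD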
# Numbers stand for hits; 0 = inactive; - = no result shown. Shown are actives, neighbours in structure and some others; about 4.1% of the full set was active somewhere.
SMILES,RGS4 inh,MrgX1 allo act,Kir21 inh,MrgX1 agonist,MrgX1 antagonist,RGS4 pot,RGS4 block valid,M3R Ca ctr,M3R basal Ca ctr
COc1ccc(-c2csc(Nc3cc(C)ccn3)n2)cc1C,9.77,0,0,0,0,0,34.0%,39.0%,0
CN(C(=O)CSc1nnc(CN2CCCC2)n1Cc1ccccc1)c1ccccc1,0,0,0,0,0,0,-,-,-
Cc1cc2cc(C(c3nnnn3C(C)(C)C)N(Cc3ccco3)CC3CCCO3)c(=O)[nH]c2cc1C (centres undefined),5.38,0,0,0,0,0,18.5%,0,0
Nn1c(Cc2cccc3ccccc23)nnc1SCCOc1ccc(Br)cc1,0,0,0,0,0,0,0,0,0
Cc1sc2nc(CN(Cc3cccs3)C(=O)NC3CCCCC3)[nH]c(=O)c2c1C,0,0,0,0,0,0,-,0,0
O=C(NN=C1CCCC1)c1[nH]c2ccc(Cl)cc2c1-c1ccccc1,11,0,0,0,0,0,50%,0,0
CC(NC(=O)/C(C#N)=C/c1ccc(C(=O)O)cc1)c1ccccc1 (centres undefined),12.8,0,0,0,0,0,44.0%,39.5%,0
Cc1ccc2nc(C)c(C(=O)N/N=C/c3ccccc3[N+](=O)[O-])cc2c1,0,0,0,0,0,0,-,-,-
CCOC(=O)[C@@H]1[C@H]2COc3cc(OC)ccc3[C@H]2N2C(=O)N(c3cccc(Cl)c3)C(=O)[C@@]12C,0,0,0,0,0,0,0,0,0
COc1ccc(C(=O)Nc2ccc3ccccc3c2)c(OC)c1,0,0,0,0,0,0,-,-,-
Cc1nnnn1/C(=C\c1ccccc1)C(=O)OCC(=O)NC1CCCCC1,6.4,0,0,0,0,0,12%,0,9.0%
COC(=O)c1cc2c(=O)c3ccccc3oc2nc1C,0,0,0,0,0,0,-,-,-
Cc1cc(C)c2[nH]c(=O)c(C(c3nnnn3C(C)(C)C)N(Cc3ccco3)CC3CCCO3)cc2c1 (centres undefined),0,0,0,0,0,0,0,0,0
C=CCn1c(SC(C)CC)nc(O)cc1=O (centres undefined),4.79,0,0,0,0,0,0,0,0
COc1cc(C(=O)/C=C/c2cccnc2)ccc1O,11.3,0,0,0,0,0,36.5%,45.5%,0
COCCN1C=C(C(=O)OC)C(c2ccc(OC)c(OC)c2)C(C(=O)OC)=C1,0,0,0,0,0,0,-,-,-
CCCCNC(=O)c1cc([N+](=O)[O-])[nH]n1,0,0,0,0,0,0,-,-,-
COc1ccc(CNC(=O)CCNS(=O)(=O)c2ccc(Cl)cc2)cc1,0,0,0,0,0,0,-,0,0
C(=N\N1CCN(c2ccccn2)CC1)/c1ccco1,0,0,0,0,0,0,-,-,-
CC(C)C(=O)N1CCN(c2ccccc2NC(=O)COc2ccccc2)CC1,0,0,0,0,0,0,-,-,-
COC(=O)/C(=C/c1c[nH]c2ccccc12)[N+](=O)[O-],21,0,0,34,0,0,18%,35%,20%
O=C(Oc1cccc2cccnc12)c1cccs1,7.3,0,0,0,0,0,48%,0,0
Cc1ccc(NC(=S)N/N=C/c2c(C)[nH]c3ccccc23)cc1,4.93,0,0,0,0,0,6.5%,0,12.0%
CC(C)c1nnc(NC(=O)C2CCN(C(=O)Nc3ccc(Cl)cc3)CC2)s1,0,0,0,0,0,0,-,-,-
COc1ccc(N(C(=O)c2csnn2)C(C(=O)NC2CCCC2)c2ccccc2)cc1 (centres undefined),0,0,0,0,0,0,-,-,-

# Bioassay records: PubChem, Johns Hopkins Ion Channel Center
